Measured values: ChEMBL document CHEMBL2046357, “Inhibitors of Dengue virus and West Nile virus proteases based on the aminobenzamide scaffold” (Bioorg Med Chem, 2012)
Calls of active or inactive are those of the source. The calls are words filed in the database; no cut-off is given here.

Key:
West Nile virus [1] = assay: Competitive inhibition of West Nile virus NS2B-NS3 protease expressed in Escherichia coli Top10F' at 1 to 5 uM uM assessed as reduction in kcat/Km of substrate pre-incubated for 15 mins before addition of Bz-NIe-Lys-Arg-Arg-AMC substrate by spectrofluorometry
Outline: (§1)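 Inhibitor fixed at 0, 1.0, 3.0 or 5.0 μM; substrate varied 0–50 μM. Initial cleavage rates used to derive apparent Km and kcat. Ki taken from secondary plot of Km,app against inhibitor concentration. Duplicates, repeated three times.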

[2] = Inhibition of Dengue virus 2 NS2B-NS3 protease expressed in Escherichia coli Top10F' pre-incubated for 15 mins before addition of Bz-NIe-Lys-Arg-Arg-AMC substrate by spectrofluorometry; parameters: species or system dengue virus type 2
Outline: (§2)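 Protease (DENV2 25 nM; WNV 28 nM) pre-incubated with compound for 15 min at room temperature in 200 mM Tris·HCl pH 9.5 with 30% glycerol. Then 5 μM substrate added, and fluorescence (ex 380/em 460 nm) read at 37 °C for up to 30 min.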

dengue virus type 2 [3] = assay: Inhibition of Dengue virus 2 NS2B-NS3 protease expressed in Escherichia coli Top10F' at 25 uM pre-incubated for 15 mins before addition of Bz-NIe-Lys-Arg-Arg-AMC substrate by spectrofluorometry
Outline: (§3)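 Enzyme (DENV2 protease 25 nM; WNV protease 28 nM) pre-incubated with compound for 15 min at room temperature in 200 mM Tris·HCl pH 9.5, 30% glycerol, with 1% v/v DMSO final. Reaction started with 5 μM substrate. Fluorescence (ex 380/em 460 nm) followed every 90 s for up to 30 min at 37 °C. Percent inhibition calculated against no-compound fluorescence. Aprotinin and DMSO served as controls. Triplicates, averaged.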

West Nile virus [4] = assay: Inhibition of West Nile virus NS2B-NS3 protease expressed in Escherichia coli Top10F' at 25 uM pre-incubated for 15 mins before addition of Bz-NIe-Lys-Arg-Arg-AMC substrate by spectrofluorometry; outline: as §3
West Nile virus [5] = assay: Competitive inhibition of West Nile virus NS2B-NS3 protease expressed in Escherichia coli Top10F' at 1 to 5 uM uM assessed as increase in Km of substrate pre-incubated for 15 mins before addition of Bz-NIe-Lys-Arg-Arg-AMC substrate by spectrofluorometry; outline: as §1
dengue virus type 2 [6] = assay: Inhibition of Dengue virus 2 NS2B-NS3 protease expressed in Escherichia coli Top10F' at 10 uM pre-incubated for 15 mins before addition of Bz-NIe-Lys-Arg-Arg-AMC substrate by spectrofluorometry; outline: as §3
[7] = Inhibition of West Nile virus NS2B-NS3 protease expressed in Escherichia coli Top10F' pre-incubated for 15 mins before addition of Bz-NIe-Lys-Arg-Arg-AMC substrate by spectrofluorometry; outline: as §2
West Nile virus [8] = assay: Inhibition of West Nile virus NS2B-NS3 protease expressed in Escherichia coli Top10F' at 10 uM pre-incubated for 15 mins before addition of Bz-NIe-Lys-Arg-Arg-AMC substrate by spectrofluorometry; outline: as §3
[9] = 25 uM, in the assay text read “at 25 uM” for “at 10 uM”

Row | Compound | inhibition (West Nile virus [1]) | IC50 [2] [µM] | inhibition (dengue virus type 2 [3]) | inhibition (West Nile virus [4]) | inhibition (West Nile virus [5]) | inhibition (dengue virus type 2 [6]) | IC50 [7] [µM] | inhibition (West Nile virus [8]; 10 uM) [%] | inhibition (West Nile virus [8]; [9])
1 | O=C(NCc1cn(Cc2ccc(F)cc2)nn1)Nc1ccc(C(=O)Nc2ccc(Oc3ccccc3)cc2)cc1 | Active | 6.82 | 76% | 82.3% | Active | 55.3% | 5.51 | 58.8 | 
2 | O=C(NCc1cn(Cc2ccc(F)cc2)nn1)Nc1ccc(C(=O)Nc2ccccc2)cc1 |  |  | inactive | inactive |  | inactive |  |  | inactive
3 | O=C(NCc1cn(Cc2ccc(F)cc2)nn1)Nc1ccc(C(=O)NCc2ccco2)cc1 |  |  | inactive | inactive |  | inactive |  |  | inactive
4 | O=C(NCc1cn(Cc2ccccc2)nn1)Nc1ccc(C(=O)Nc2ccc(Oc3ccccc3)cc2)cc1 |  |  | 52.5% | 58% |  | 39.4% |  | 46.5 | 
5 | O=C(NCc1cn(Cc2ccccc2)nn1)Nc1cccc(C(=O)NCc2ccccc2)c1 |  |  | inactive | inactive |  | inactive |  |  | inactive
6 | O=C(NCc1cn(Cc2ccc(F)cc2)nn1)Nc1ccc(C(=O)NCCN2CCOCC2)cc1 |  |  | inactive | inactive |  | inactive |  |  | inactive
7 | O=C(NCc1cn(CSc2ccccc2)nn1)Nc1cccc(C(=O)NCc2ccccc2)c1 |  |  | inactive | inactive |  | inactive |  |  | inactive
8 | O=C(NCc1cn(CSc2ccccc2)nn1)Nc1ccc(C(=O)NCCc2ccccc2)cc1 |  |  | inactive | inactive |  | inactive |  |  | inactive
9 | O=C(NCc1cn(Cc2ccccc2)nn1)Nc1ccc(C(=O)NCCN2CCOCC2)cc1 |  |  | inactive | inactive |  | inactive |  |  | inactive
10 | O=C(NCc1cn(CSc2ccccc2)nn1)Nc1ccc(C(=O)NCc2ccco2)cc1 |  |  | inactive | inactive |  | inactive |  |  | inactive
11 | O=C(NCc1cn(CSc2ccccc2)nn1)Nc1ccc(C(=O)Nc2ccc(Oc3ccccc3)cc2)cc1 |  |  | inactive | inactive |  | inactive |  |  | inactive
12 | O=C(NCc1cn(CSc2ccccc2)nn1)Nc1cccc(C(=O)NCCc2ccccc2)c1 |  |  | inactive | inactive |  | inactive |  |  | inactive
13 | O=C(NCc1cn(Cc2ccccc2)nn1)Nc1cccc(C(=O)NCCc2ccccc2)c1 |  |  | inactive | inactive |  | inactive |  |  | inactive
14 | O=C(NCc1cn(Cc2ccccc2)nn1)Nc1cccc(C(=O)Nc2cccc(Oc3ccccc3)c2)c1 |  |  | inactive | inactive |  | inactive |  |  | inactive
15 | O=C(NCc1cn(Cc2ccccc2)nn1)Nc1ccc(C(=O)Nc2cccc(Oc3ccccc3)c2)cc1 |  |  | inactive | inactive |  | inactive |  |  | inactive
16 | O=C(NCc1cn(CSc2ccccc2)nn1)Nc1ccc(C(=O)NCCN2CCOCC2)cc1 |  |  | inactive | inactive |  | inactive |  |  | inactive
17 | O=C(NCc1cn(Cc2ccc(F)cc2)nn1)Nc1ccc(C(=O)NCc2ccccc2)cc1 |  |  | inactive | inactive |  | inactive |  |  | inactive
18 | O=C(NCc1cn(CSc2ccccc2)nn1)Nc1ccc(C(=O)Nc2ccccc2)cc1 |  |  | inactive | inactive |  | inactive |  |  | inactive
19 | O=C(NCc1cn(Cc2ccccc2)nn1)Nc1ccc(C(=O)NCc2ccccc2)cc1 |  |  | inactive | inactive |  | inactive |  |  | inactive
20 | O=C(NCc1cn(CSc2ccccc2)nn1)Nc1cccc(C(=O)Nc2cccc(Oc3ccccc3)c2)c1 |  |  | 58.2% | 60.3% |  | 40.3% |  | 49.3 | 
21 | O=C(NCc1cn(Cc2ccccc2)nn1)Nc1ccc(C(=O)NCCc2ccccc2)cc1 |  |  | inactive | inactive |  | inactive |  |  | inactive
22 | O=C(NCc1cn(CSc2ccccc2)nn1)Nc1ccc(C(=O)NCc2ccccc2)cc1 |  |  | inactive | inactive |  | inactive |  |  | inactive
23 | O=C(NCc1cn(Cc2ccc(F)cc2)nn1)Nc1ccc(C(=O)NCCc2ccccc2)cc1 |  |  | inactive | inactive |  | inactive |  |  | inactive
24 | O=C(NCc1cn(Cc2ccccc2)nn1)Nc1ccc(C(=O)Nc2ccccc2)cc1 |  |  | inactive | inactive |  | inactive |  |  | inactive
25 | O=C(NCc1cn(Cc2ccc(F)cc2)nn1)Nc1ccc(C(=O)Nc2cccc(Oc3ccccc3)c2)cc1 |  |  | 57% | 60.9% |  | 41.1% |  | 44.5 | 
26 | O=C(NCc1cn(Cc2ccccc2)nn1)Nc1ccc(C(=O)NCc2ccco2)cc1 |  |  | inactive | inactive |  | inactive |  |  | inactive
